# Compound activity: PubChem, several laboratories
# Compounds with a hit are over-represented: about 3.4% of the library has one in this group of screens.
# CHT PAM: allosteric activators of human choline transporter CHT. CHT-expressing cells, membrane potential dye, choline EC20; hits give high values; LV-AA mutant CHT in HEK293 cells. B-score at 10 µM. actives 0.49% (n = 310,000). AID 488977;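 active means initial fluorescence not abnormally high and integrated response B-score, plate-corrected, over 3 SD above library mean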
# ANO1 activ: activators or potentiators of mouse TMEM16A chloride channel. HEK293 TMEM16A/YFP-H148Q/I152L, iodide quench fluorescence; hits give low values. actives 0.3% (n = 340,000). Q8BHY3. B-score at 10 µM. AID 623877;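 active means fluorescence-ratio B-score plate-corrected deviation score at least 3 library SD below zero, with starting fluorescence score within 5 deviations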;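 further: channel opened by trigger with iodide after compound preincubation; score built on the fluorescence ratio of max minus min over baseline; more negative score means more quench and so TMEM16A activation or potentiation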
# IMP-1 inhibitor: blocks Pseudomonas aeruginosa IMP-1 metallo-beta-lactamase. purified IMP-1, nitrocefin hydrolysis, epi-absorbance fluorescence. inhibition, % at 5.6 µM. actives 0.45% (n = 290,000). AID 1556;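 active means inhibition above the mean plus 3 SD of all compounds in the same screening run, cut at about 4.5% in these data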;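 further: 0% = IMP-1 with DMSO and 100% = DMSO wells lacking enzyme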
#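 Assay system: purified recombinant IMP-1 beta-lactamase. Input: IMP-1 0.2 nM before substrate addition. Buffer or medium: Zinc- and detergent-supplemented HEPES buffer, pH 7.1. Schedule: 25 °C, 15 min preincubation, 25 min reaction. Signal: Epi-absorbance fluorescence, 480 nm excitation, 530 nm emission. Evaluation: percent inhibition from optical density relative to buffer-blank wells.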
# CHT block: inhibitors of human choline transporter CHT; CHT-expressing cells, membrane potential dye, choline response; hits give low values; B-score at 10 µM; actives 0.86% (n = 310,000); AID 488975;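 active means B-score over 3 SD under the library average, and starting fluorescence ratio not unusually high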;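 further: choline stimulus applied at its EC90 after an EC20 pre-addition; B-score computed on integrated fluorescence ratio after choline addition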
# VIM-2 inhibitor: inhibitors of Pseudomonas aeruginosa VIM-2 metallo-beta-lactamase; purified VIM-2, nitrocefin hydrolysis, epi-absorbance fluorescence; actives 0.89% (n = 290,000); AID 1527; inhibition, % at 5.6 µM;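 active means inhibition above the mean of all tested compounds plus 3 SD, cutoff set per screening run, cut at about 7.5% in these data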;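 further: red hydrolysis product quenches plate fluorescence so inhibitors raise well fluorescence; 0% = enzyme with DMSO and 100% = DMSO without enzyme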
# ANO1 block: blocks the mouse calcium-activated chloride channel TMEM16A | Q8BHY3 | HEK293 TMEM16A/YFP iodide influx fluorescence, ionomycin | normalized B-score (activity score, 25-100; higher = stronger inhibition) at 10 µM | actives 1.2% (n = 310,000);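 active means ratio plate-corrected score three or more library SD toward inhibition, starting fluorescence score within five deviations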;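 further: score derived from kinetic fluorescence span divided by baseline fluorescence per well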
# Starred values were filed as active, the others as inactive; i = inactive; / = no result shown.
SMILES,CHT PAM,ANO1 activ,IMP-1 inhibitor,CHT block,VIM-2 inhibitor,ANO1 block
COC(=O)c1ccccc1NC(=O)c1cc[n+]([O-])cc1,i,i,-3.0,i,-0.8,i
Cc1cc2nc(/N=C(\N)NC(=O)C(C)C)nc(C)c2cc1C,i,i,-2.8,i,-0.3,i
CC(=O)c1nnn(-c2nc(N)nc(N(c3ccccc3)c3ccccc3)n2)c1C,i,i,-3.1,i,-0.6,i
CC(C)c1nc(SCC(=O)Nc2ccc(N(C)C)cc2)c2ccccc2n1,i,i,5.2*,i,-3.9,i
CCC(=O)N/C(N)=N/c1nc(C)c2cc(C)c(C)cc2n1,i,i,-1.3,i,10.0*,i
COc1ccccc1C(c1nnnn1C1CCCC1)N1CCN2CCCC2C1 (stereo unspecified),i,-11.5*,-2.8,i,-2.9,i
C#Cc1cccc(N2C(=O)C3C4C=CC(C3C2=O)C2C(=O)N(c3cccc(C#C)c3)C(=O)C42)c1 (stereo unspecified),/,i,/,/,/,/
COc1ccccc1CNC(=O)C(CCSC)NC(=O)c1cccc(S(=O)(=O)N2CCOCC2)c1 (stereo unspecified),/,i,/,/,/,/
CC(=O)Nc1ccc(S(=O)(=O)N(C)CC(=O)Nc2ccccc2N2CCCC2)cc1,i,i,/,i,/,i
COc1cccc(C2c3c(oc4ccccc4c3=O)C(=O)N2Cc2ccco2)c1 (stereo unspecified),i,i,/,i,/,i
N#Cc1ccccc1S(=O)(=O)N1CCN(C(=O)CCC2CCCC2)CC1,/,-23.4*,/,/,/,/
CC(C)CC(=O)/C(=C\c1ccc(Cl)cc1Cl)n1cncn1,/,-7.12*,-1.0,/,-3.5,/
Cc1nnc(NC2=NCCC2)o1,i,i,-1.1,i,-0.8,i
CC(C)(C)C(=O)C(Oc1cccc2nonc12)n1cncn1 (stereo unspecified),i,i,34.9*,i,-2.3,i
CN1CCC(N(C)C(=O)/C(C#N)=C\c2ccc(OC(F)F)cc2)CC1,/,i,/,/,/,/
Cc1occc1C(=O)N1CCN(c2ncccn2)CC1,i,-50.4*,-3.4,i,-7.0,i
Cc1cc(C)nc(NC(=O)Nc2ccc(F)cc2F)n1,i,i,-2.8,i,-0.8,i
CN(C)CCCNCCCNC(=O)/C=N/O,i,i,4.6*,i,-1.3,i
Cc1ccc(S(=O)(=O)NC(=O)c2ccc(-c3ccc(-c4ccccc4)cc3)o2)c(C)c1,i,/,-1.9,i,-2.1,100*
Cc1ccc(-c2c(C(=O)O)c(C(=O)O)c3n2CCC3)cc1,i,i,-1.6,i,9.8*,i
CSc1nnc(-c2cccc(NC(=S)NN)c2)o1,i,i,-3.9,i,9.7*,i
O=C(NNc1nc2ccccc2s1)c1ccccc1F,i,i,-0.1,i,0.2,i
Cc1ccc(-c2nc(CCNC(=O)c3ccco3)cs2)cc1,i,i,/,i,/,25*
CCC(C)(C)NC(=O)COc1ccc(C(=O)c2ccccc2)cc1,i,i,-3.0,i,-2.9,25*
N/C(=N\OS(=O)(=O)c1ccc2ccccc2c1)c1ccccn1,/,-25.6*,-1.7,/,0.3,/
Cc1ccc2c(c1)[C@H]1[C@H](CO2)[C@H](c2ccccc2)[C@]2(C)C(=O)Nc3cc(F)ccc3C(=O)N12,/,i,/,/,/,/
CN(C)CCNC(=O)Cn1ccc2cc(S(=O)(=O)N3CCCCCC3)ccc21,i,i,-1.7,i,-1.1,i
